Laboratory results as given in ChEMBL document CHEMBL1153540, “Structure-based optimization of arylamides as inhibitors of soluble epoxide hydrolase” (J Med Chem, 2009).

How the values were obtained:
[1] = Plasma concentration in Sprague-Dawley rat at 5 mg/kg, po after 4 hrs by LC-MS/MS analysis; type: ADME, organism-based; design: dose 5 mg/kg, route oral
In short: (§1)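 Male Sprague-Dawley rats fitted with jugular catheters, fed, three per compound, dosed orally at 5 mg/kg. Vehicle was 1% CMC/0.2% Tween80 in water, or 80% PEG 400/20% pH 2 30 mM citric acid, depending on compound. Serial heparinized blood taken at 1, 2, 4 and 6 h. Plasma proteins precipitated with acetonitrile; compound quantified by LC/MS/MS in MRM mode.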

[2] = Plasma concentration in Sprague-Dawley rat at 5 mg/kg, po after 2 hrs by LC-MS/MS analysis; type: ADME, organism-based; design: dose 5 mg/kg, route oral; in short: as §1
[3] = Plasma concentration in Sprague-Dawley rat at 5 mg/kg, po after 1 hr by LC-MS/MS analysis; type: ADME, organism-based; design: dose 5 mg/kg, route oral; in short: as §1
[4] = Aqueous solubility at pH 7.4; type: physicochemical

Row | concentration at 4 h [1] | concentration at 2 h [2] | concentration at 1 h [3] | solubility [4] | SMILES
1 | 3600 nM | – | – | – | CS(=O)(=O)c1ccc(C(CCNC(=O)c2ccc(C#N)cc2)c2ccc(F)cc2)cc1 (stereo not given)
2 | 100 nM | 200 nM | 300 nM | < 0.1 µg/mL | O=C(NCCC(c1ccc(F)cc1)c1ccc(F)cc1)c1ccc(OCC(F)(F)F)nc1
